Results of several laboratories.
Lines come from different studies, so protocols differ.
EGFR: Epidermal growth factor receptor (EGFR, Homo sapiens, UniProt P00533)
EGFR L858R/T790M: Epidermal growth factor receptor (EGFR, Homo sapiens, UniProt P00533, L858R/T790M)
EGFR A750P/del747-749: Epidermal growth factor receptor (EGFR, Homo sapiens, UniProt P00533, A750P/del747-749)
EGFR T790M: Epidermal growth factor receptor (EGFR, Homo sapiens, UniProt P00533, T790M)
EGFR G719C: Epidermal growth factor receptor (EGFR, Homo sapiens, UniProt P00533, G719C)
EGFR del746-750: Epidermal growth factor receptor (EGFR, Homo sapiens, UniProt P00533, del746-750)

Cn1nc(C(=O)NCc2ccc(C(=O)O)cc2)cc1-c1ccc2[nH]ccc2c1  remaining binding (EGFR; cell-free assay; competition with immobilised ligand; 0.1 µM): 100%
CCC(=O)Nc1cc(Nc2nc(N3CCc4sccc4C3)c3cccnc3n2)c(OC)cc1N(C)C  inhibition (EGFR L858R/T790M; enzyme activity; inhibitor; ELISA; 0.1 µM): 6%
Cc1nc(C2CCN(C(=O)c3ccc(OC(F)(F)F)cc3N)CC2)c2ncc(N3CCN(C)CC3)cc2n1  remaining binding (EGFR A750P/del747-749; cell-free assay; competition with immobilised ligand; 1 µM): 70%
N[C@@H]1CCN(c2nccc(-c3cnn4ncccc34)n2)C1  remaining binding (Epidermal growth factor receptor (EGFR, Homo sapiens, UniProt P00533, L861Q); binding; 1 µM): 92%
CN(C)C(=O)Cn1cc(-c2nc(C3(c4ccc(-c5cnc(N)nc5)cc4)CC3)no2)cn1  remaining binding (EGFR A750P/del747-749; cell-free assay; competition with immobilised ligand; 1 µM): 80%
Cc1cnc(NC2CCOCC2)nc1-n1cnc(C(=O)NC(CN)c2cc(F)cc(Cl)c2)c1 (stereo not drawn)  remaining activity (EGFR T790M; enzyme activity; inhibitor; radiometric; 1 µM): 98%
C[C@@H]1CCN(c2nccc(-c3cnn4ncccc34)n2)C1  remaining binding (EGFR G719C; binding; 1 µM): 87%
Nc1ncnc2occ(-c3ccc(NC(=O)Nc4cc(C(F)(F)F)ccc4F)cc3)c12  remaining signal (EGFR del746-750; cell-free assay; 20 µM): 34%
COc1cc(-c2cc(-c3ccc(N4CCNCC4)cc3)cnc2N)cc(OC)c1OC  inhibition (Epidermal growth factor receptor (EGFR, Homo sapiens, UniProt P00533, L858R); enzyme activity; inhibitor; 1 µM): 76%
CC(C)(C)c1nc2c(s1)c1nc(N)ncc1c1ccc(NS(=O)(=O)c3c(F)cccc3F)c(F)c12  remaining activity (EGFR; enzyme activity; inhibitor; radiometric; 1 µM): 104%
c1nc2c(Nc3ccc4c(c3)OCCO4)nc(Nc3ccc4c(c3)OCCO4)nc2[nH]1  activity vs control (EGFR; enzyme activity; inhibitor; 10 µM): 3.5%
O=c1nc(-c2ccccn2)sc2ccccc12  remaining binding (EGFR G719C; cell-free assay; competition with immobilised ligand; 1 µM): 77%
CC/C(=N\NC(=O)NCc1cccc(O)c1)c1ccc(O)c(C)c1O  inhibition (EGFR T790M; enzyme activity; inhibitor; 0.1 µM): 1.5%
COc1cc(Cl)c(C(=O)N[C@@H](CN[C@H]2CC[C@@H](N)CC2)Cc2ccc(C#N)cc2)cc1-c1ccc(CN[C@H](C)c2ccc(C)cc2)o1  remaining activity (EGFR; enzyme activity; inhibitor; 1 µM): 103%
Oc1cccc(-c2nc(N3CCOCC3)c3oc4ncccc4c3n2)c1  remaining signal (EGFR; cell-free assay; 0.5 µM): 83.8%
CN(c1nccc(-c2cnn3ncccc23)n1)C1CC1  remaining binding (Epidermal growth factor receptor (EGFR, Homo sapiens, UniProt P00533, G719S); binding; 1 µM): 100%
Cc1ccc(NC(=O)c2ccc(C)c(C(F)(F)F)c2)cc1C#Cc1nn(C2CCC(O)CC2)c2ncnc(N)c12 (stereo not drawn)  remaining signal (EGFR T790M; cell-free assay; 10 µM): 4%
COc1cc(-c2cn(C3CCc4c(F)cccc4N(CC(F)(F)F)C3=O)nn2)ccc1-n1cnc(C)c1 (stereo not drawn)  remaining binding (EGFR A750P/del747-749; cell-free assay; competition with immobilised ligand; 1 µM): 100%
CN(C)c1nccc(-c2cnc3ncccn23)n1  remaining binding (EGFR del746-750; binding; 1 µM): 60%
C[C@H](NC(=O)c1cnc2n1[C@](C)(Cc1ccc(C#N)cc1)C(=O)N2c1cc(Cl)c(F)c(Cl)c1)C(=O)NC1(c2ccccn2)CC1  remaining binding (EGFR L858R/T790M; cell-free assay; competition with immobilised ligand; 1 µM): 82%
COc1cc2ncnc(Nc3cccc(Cl)c3)c2cc1OC  remaining signal (EGFR; cell-free assay; 0.5 µM): 0.718%
